Screening results from PubChem BioAssay.
This is a sample that favours compounds with a hit; in the whole collection about 3.5% have one here.
MrgX1 antagonist: antagonists of human MrgX1 receptor, primary screen, HEK293 cells, Fluo-4 calcium flux; Mas-related G-protein coupled receptor member X1 (Homo sapiens), Q96LB2; BAM8-22 antagonism; hits give low values; B-score at 10 µM; 310,000 tested, 1.3% active; AID 588676, 2011;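 active = calcium-response B-score plate-corrected more than 3 library SD below zero, starting fluorescence within 5 deviations, no agonist response on first addition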;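 also: peak minus trough fluorescence over baseline after final BAM8-22 challenge near maximal dose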
Target sequence (Q96LB2 whole entry, looked up): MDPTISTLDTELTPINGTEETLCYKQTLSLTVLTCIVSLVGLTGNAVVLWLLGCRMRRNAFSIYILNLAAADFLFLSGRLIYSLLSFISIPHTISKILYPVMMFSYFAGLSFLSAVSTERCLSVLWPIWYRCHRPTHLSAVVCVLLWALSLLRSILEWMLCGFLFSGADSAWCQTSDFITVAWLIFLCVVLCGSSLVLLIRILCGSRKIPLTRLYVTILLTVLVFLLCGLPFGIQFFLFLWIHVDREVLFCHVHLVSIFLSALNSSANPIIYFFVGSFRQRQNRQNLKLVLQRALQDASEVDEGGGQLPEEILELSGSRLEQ
MrgX1 ag: agonists of human MrgX1 receptor, primary screen, HEK293 cells, Fluo-4 calcium flux. B-score at 10 µM. AID 588627, 2011. 310,000 tested, 0.44% active. Fluo-4 calcium fluorescence, agonist mode; hits give high values;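 active = calcium response B-score plate-corrected fluorescence ratio at least 3 library SD, with starting fluorescence B-score inside 5 SD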
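Material – MrgX1-expressing HEK293 cells · Input – 15,000 cells seeded per well · Dosing – compound as first of three additions · Times – overnight seeding, then 1 h dark dye loading · Measured by – kinetic Fluo-4 NW fluorescence of intracellular calcium · Read-out – B-scored fluorescence response ratio · Benchmarks – positive and negative control wells on each plate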
RGS4 inh: RGS4 inhibitors, primary screen, cell-based, HEK293 M3R inducible RGS4, calcium flux; Regulator of G-protein signaling 4 (Homo sapiens), P49798; Fluo-4 calcium flux; hits give high values; triggered by carbachol at its EC20; B-score at 10 µM; 310,000 tested, 0.45% active; AID 463165, 2010;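 active = B-score, a plate-corrected calcium signal, over three deviations above library mean, with baseline fluorescence within five deviations of library mean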;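 also: RGS4 expression induced by doxycycline in cells with stable M3 receptor; B-score is computed from the integrated fluorescence ratio over baseline after carbachol; higher B-score means a larger calcium signal and so more RGS4 inhibition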
Target sequence (P49798 whole entry, looked up): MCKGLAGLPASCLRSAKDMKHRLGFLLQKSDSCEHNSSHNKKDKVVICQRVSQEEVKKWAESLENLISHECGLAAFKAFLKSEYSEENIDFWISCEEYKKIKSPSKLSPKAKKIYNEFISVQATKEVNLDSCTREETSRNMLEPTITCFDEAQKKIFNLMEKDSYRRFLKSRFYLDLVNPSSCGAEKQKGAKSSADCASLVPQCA
RGS4 act: RGS4 potentiators or activators, primary screen, cell-based, HEK293 M3R inducible RGS4, calcium flux; carbachol calcium flux Fluo4; hits give low values; B-score at 10 µM; 310,000 tested, 0.92% active;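 active = B-score of the integrated calcium signal more than 4 SD below the library mean, with starting fluorescence not abnormally high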;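 also: negative B-score means reduced calcium response which marks RGS4 activation or potentiation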
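Reagent: ECmax carbachol challenge; Test system: M3R-expressing HEK293 line, RGS4 induced by doxycycline; Schedule: overnight RGS4 induction, 30 min dye load 37 °C, 20 min compound RT; Detection: calcium dye Fluo4 fluorescence; Read-out: Agonist-evoked peak-minus-minimum fluorescence over baseline, integrated ratio, B score.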
MrgX1 allo act: positive allosteric modulators of MrgX1, primary screen, HEK293 cells, Fluo-4 calcium flux; Mas-related G-protein coupled receptor member X1 (Homo sapiens), Q96LB2; FDSS; hits give high values; B-score at 10 µM; 310,000 tested, 0.63% active; AID 588675, 2011;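 active = plate-corrected calcium response at least 3 library SD above typical, normal starting fluorescence, not activating the receptor alone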;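 also: compound read alongside a low EC10 to EC30 dose of BAM8-22 agonist; peak minus trough fluorescence over baseline measured at the second addition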
* marks the source's active call; other numbers are inactive results; i = inactive; x = no result given.

SMILES	MrgX1 antagonist	MrgX1 ag	RGS4 inh	RGS4 act	MrgX1 allo act
CCS(=O)(=O)CCSc1nc2ccccc2s1	i	i	i	i	i
COc1ccccc1-c1ccc(SCc2cccc(C)c2)nn1	i	i	i	i	i
Cc1c([C@@H]2C[C@H]3CN(Cc4cccc(Cl)c4)C(=O)[C@]34CCCN24)cnn1C	i	i	i	i	i
C=C(C(=O)Nc1ccccc1)c1ccc(C)cc1	i	i	i	i	i
CCCOc1ccc(/C(O)=C2/C(=O)C(=O)N(CCN(C)C)C2c2ccc(O)c(OC)c2)cc1 (configuration not stated)	x	x	i	i	x
S=c1[nH]nc(-c2cccc(Cl)c2)n1Cc1ccccc1	i	i	i	i	i
Cc1ccc(C(O)(CCN2CCCCC2)c2ccccc2)cc1 (configuration not stated)	i	i	i	-7.6*	i
Cc1oc(-c2ccc(Cl)cc2)nc1CS(=O)CC(=O)NCc1ccc2c(c1)OCO2 (configuration not stated)	-4.9*	i	i	i	i
CC1=CC(C)(C)N(C(=O)c2ccc(F)cc2)c2cc3c(cc21)OCO3	i	i	i	i	i
O=[N+]([O-])c1ccc(Nc2nc(N/N=C\c3ccc4c(c3)OCO4)nc(N3CCCCC3)n2)cc1	-4.5*	i	i	i	i
CC(=O)C1=C(Nc2ccc(C)cc2)CC(C)(O)C(C(C)=O)C1c1ccco1 (configuration not stated)	i	i	i	i	i
Cc1nn2c(NCc3ccccn3)cc(C(C)C)nc2c1-c1ccccc1	i	i	i	i	i
Cc1cccc(NC(=O)c2ccc(S(=O)(=O)N(C)C)cc2)c1	i	i	i	i	i
CCN(CC)CCCN1C(=O)C(O)=C(C(=O)c2ccco2)C1c1ccc(C)o1 (configuration not stated)	i	i	i	i	i
COc1ccc(C)cc1Nc1nc(N)c2cc(OC)c(OC)cc2n1	-4.5*	i	i	i	i
O=C(NCCN1CCOCC1)c1cc2ccccc2o1	i	i	i	i	i
c1cc2c3c(cccc3c1)C(N1CCCCCC1)=N2	i	i	i	-7.4*	i
CCOC(=O)C1=C(O)c2ccccc2C(=O)/C1=C\c1ccc(CC)cc1	-6*	i	i	i	i
CCCSc1nc(C)c2cc(C)cc(C)c2n1	i	i	i	i	i
COc1ccc(NC(=O)CCNS(=O)(=O)c2cccc3nsnc23)c(OC)c1	i	i	i	i	i
COc1cccc(C(=O)Nc2ccc(C3CC3(Cl)Cl)cc2)c1 (configuration not stated)	i	i	i	i	i
Cc1ccc(NC(=O)COC(=O)c2ccc(=O)n(Cc3ccccc3)n2)cc1F	i	i	i	i	i
Cc1ccc(NC(=O)[C@@H]2CCCN2S(=O)(=O)c2ccccc2F)cc1S(=O)(=O)N1CCOCC1	i	i	i	i	i
Cc1cc(N/N=C\c2ccccc2)nc(-c2ccccc2O)n1	i	i	i	-7.6*	i
Cc1ccc(F)c(Oc2cc(NN3CCCCC3)c([N+](=O)[O-])cc2[N+](=O)[O-])c1	i	i	i	-7.4*	i
SMILES	MrgX1 antagonist	MrgX1 ag	RGS4 inh	RGS4 act	MrgX1 allo act
COc1ccc2nc(NC(=O)C3=NN(c4ccccc4)C(=O)CC3)sc2c1	-5.6*	i	i	i	i
COc1cccc(C(=O)NC(=S)Nc2ccccc2N2CCOCC2)c1	i	i	i	i	i
CC(=O)c1cc2c(=O)c3cc(C)ccc3oc2nc1C	i	i	i	i	i
Cn1nc(-c2ccc(C(=O)NC3CCCCC3)cc2)c2ccccc2c1=O	i	i	i	i	9.5*
CN1CCN(CC#CCn2c3ccccc3c3ccccc32)CC1	i	i	i	-7.1*	i
CC(C)(C)C(=O)Nc1ccc(S(=O)(=O)N2CCCC2)cc1	i	i	i	i	i
O=C(Nc1nc(-c2ccc(Cl)s2)cs1)c1cccs1	i	i	i	i	i
COc1cccc(C(=O)O/N=C(\N)c2ccc(C)cc2)c1	i	i	i	i	i
COc1ccc(C(=O)c2sc(Nc3ccccc3)nc2N)cc1OC	i	i	i	i	i
CN(C)CCC(=O)C(Cc1ccccc1)c1ccccc1 (configuration not stated)	i	i	i	i	i
O=C1C(Cl)=C(NC2CCCCC2)C(=O)N1c1ccc(Cl)cc1	i	i	i	i	15*
C=C(CC1([C@@H](NP(=O)(c2ccccc2)c2ccccc2)[C@H]2C[C@@H]2CCCC)CC1)c1ccccc1	-4.8*	i	i	i	i
CC(C)C(C(=O)Nc1ccncc1)c1ccc(Cl)cc1 (configuration not stated)	-4.6*	i	i	i	i
Nc1ccc(/C=C/C(=O)c2ccco2)cc1	i	50*	i	i	i
CCc1ccc(CC)c(S(=O)(=O)Nc2ccc(O)c(C(=O)O)c2)c1	i	i	i	i	i
O=C(/C=C/c1ccccc1)Nc1cccc(C(=O)O)c1	-5.6*	i	i	i	i
CN(C(=O)COc1ccccc1C(=O)NCCOc1ccccc1)c1ccccc1	-5.7*	i	i	-9.2*	i
O=[N+]([O-])/C=C/c1cc2ccccc2[nH]1	i	41*	i	i	i
COC(=O)CN(C)C(=O)c1ccc(OC2CCN(S(=O)(=O)N(C)C)CC2)cc1	i	i	i	i	i
Cc1ccc(C2(CC(=O)O)CCOC(C)(C)C2)cc1 (configuration not stated)	i	i	i	i	i
O=C(N/N=C/c1cc([N+](=O)[O-])ccc1O)c1cc(-c2ccccc2)nc2ccccc12	-6*	i	i	i	i
Cc1cc(/C=C(/C#N)c2nc3ccccc3[nH]2)c(C)n1-c1cccc([N+](=O)[O-])c1	i	i	i	-7.1*	i
Cn1c(=O)c(Nc2ccc(Cl)cc2)c2c3c(cccc31)C(=O)c1ccccc1-2	i	i	i	-7*	i
CC(C)(C)C(=O)c1no[n+]([O-])c1/C(=N/O)C(C)(C)C	i	37*	i	i	i
